From publication PMC5125728 (Cell reports, 2016)
Residue numbers refer to the chain shown, from its start. Each block holds one molecule with its values, some of them ahead of it. Where no end group is shown, it is not given here. Me2 = dimethyl (dimethyl-lysine)

Key:
PHF20 PHD finger (WT) = molecular target: T1, PHF20 PHD finger (WT) (Homo sapiens, UniProt Q9BVI0); assay: Tryptophan fluorescence binding of histone peptides to WT PHF20 PHD finger
T1 sequence (Q9BVI0 651-699): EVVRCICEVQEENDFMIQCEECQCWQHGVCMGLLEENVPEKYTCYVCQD
In short: (§1)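 The PHF20 PHD (aa 651–699, GST cleaved; mutants by site-directed mutagenesis) was in PBS pH 6.8 with 10 mM DTT at room temperature. Histone peptide was increased progressively. Excitation was at 280 nm and emission was scanned 310–405 nm (0.5-nm steps, 1-s integration, three scans averaged). Kd came from a nonlinear least-squares fit of intensity change, averaged over three separate experiments, with SD between runs.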

[1] = molecular target: T2, E662D mutant of PHF20-PHD (Homo sapiens, UniProt Q9BVI0, E662D); assay: Tryptophan fluorescence binding of histone peptides to E662D mutant of PHF20 PHD
T2 sequence (Q9BVI0 651-699 E662D): T1 sequence (Q9BVI0 651-699) with E12D
In short: as §1

[2] = system: E662K mutant of PHF20 PHD finger; assay: NMR and tryptophan fluorescence binding, E662K mutant of PHF20 PHD; set-up: species or system human; conditions: E662K folded, soluble, stable protein; Figures 4C and 4E
In short: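 GST-tagged PHF20 PHD (aa 651–699), wild-type or point mutant made by site-directed mutagenesis, was expressed in E. coli Rosetta-2(DE3)pLysS in 15NH4Cl minimal medium with 150 μM ZnCl2, then GST-cleaved. 1H,15N HSQC spectra were collected at 298K (600/500 MHz) as 12-mer histone tail peptides were added stepwise. Shift changes were normalized as √(ΔδH²+(ΔδN/5)²); Kd came from a nonlinear least-squares fit.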

GST-PHF20 PHD = assay: Biotinylated histone peptide pull-down with GST-PHF20 PHD, western blot; format: binding, human; conditions: 1 μg biotinylated peptide, 1 μg GST-PHF20 PHD, 50 mM Tris-HCl pH 7.5, 250 mM NaCl, 0.1% NP-40, overnight, streptavidin beads
[3] = molecular target: PHF20 PHD finger (aa 651-699), wild type (human) (UniProt Q9BVI0); assay: other fluorescence titration
[4] = molecular target: PHF20 PHD finger E662D (human) (UniProt Q9BVI0); assay: other fluorescence titration
PHF20 PHD finger R654H = molecular target: T3, PHF20 PHD finger R654H (human, UniProt Q9BVI0 651-699, R654H); assay: NMR titration
T3 chain (looked up): T1 sequence (Q9BVI0 651-699) with R4H

PHF20 PHD finger F665V = molecular target: T4, PHF20 PHD finger F665V (human, UniProt Q9BVI0 651-699, F665V); assay: NMR titration
T4 chain (looked up): T1 sequence (Q9BVI0 651-699) with F15V

PHF20 PHD finger P689L = molecular target: T5, PHF20 PHD finger P689L (human, UniProt Q9BVI0 651-699, P689L); assay: NMR titration
T5 chain (looked up): T1 sequence (Q9BVI0 651-699) with P39L

PHF20 Tudor2 (aa 58-148) = molecular target: T6, PHF20 Tudor2 (aa 58-148) (human, UniProt Q9BVI0 58-148); assay: NMR titration
T6 sequence (looked up): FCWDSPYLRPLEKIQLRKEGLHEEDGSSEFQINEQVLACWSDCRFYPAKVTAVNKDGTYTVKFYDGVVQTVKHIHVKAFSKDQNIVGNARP

[5] = molecular target: T7, PHF20 PHD finger (aa 651-699), wild type (human, UniProt Q9BVI0 651-699); assay: other fluorescence titration
T7 chain (looked up): T1 sequence (Q9BVI0 651-699)

PHF20 PHD finger E662D = molecular target: T8, PHF20 PHD finger E662D (human, UniProt Q9BVI0 651-699, E662D); assay: other fluorescence titration
T8 chain (looked up): T1 sequence (Q9BVI0 651-699) with E12D

[6] = molecular target: T9, PHF20 PHD finger (residues 646-699) (human, UniProt Q9BVI0 646-699); assay: NMR structure
T9 sequence (looked up): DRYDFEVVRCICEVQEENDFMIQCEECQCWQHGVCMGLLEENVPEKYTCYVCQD

Molecule: C[C@H](N)C(=O)N[C@@H](CCCNC(=N)N)C(=O)N[C@H](C(=O)N[C@@H](CCCCN(C)C)C(=O)N[C@@H](CCC(N)=O)C(=O)N[C@H](C(=O)N[C@@H](C)C(=O)N[C@@H](CCCNC(=N)N)C(=O)N[C@@H](CCCCN)C(=O)N[C@@H](CO)C(=O)N[C@H](C(N)=O)[C@@H](C)O)[C@@H](C)O)[C@@H](C)O [H3K4me2]
- Kd (PHF20 PHD finger (WT)): 3.6 µM
- Kd [1]: 3.6 µM
- interaction with E662K mutant [2]: completely abrogated interaction
- binding in peptide pull-down (GST-PHF20 PHD): binds

- fold weaker than H3K4me2 [3]: 20 fold
Molecule: H3K4me0 peptide (12-mer)

- fold weaker than H3K4me2 [3]: 14 fold
Molecule: H3K4me1 peptide (12-mer)

- fold weaker than H3K4me2 [3]: 6 fold
- Kd [4]: 3.7 µM
Molecule: H3K4me3 peptide (12-mer)

- fold decrease of binding compared with WT (PHF20 PHD finger R654H): ~8 fold
- fold decrease of binding compared with WT (PHF20 PHD finger F665V): ~9 fold
- fold decrease of binding compared with WT (PHF20 PHD finger P689L): ~17 fold
- Kd (PHF20 Tudor2 (aa 58-148)): ~1 mM
- Kd [5]: 3.6 µM
- Kd (PHF20 PHD finger E662D): 3.6 µM
Molecule: ARTK(Me2)QTARKSTG (peptide, UniProt P68431 2-13, looked up) [H3K4me2 peptide (aa 1-12)]

- binding result [6]: binds
Molecule: ARTK(Me2)QTARKST-NH2 [11-residue C-terminally amidated H3K4me2 peptide]
